From ChEMBL document CHEMBL5247575 (J Med Chem, 2018)

What follows are molecules tested on Escherichia coli (assay: Antibacterial activity against Escherichia coli DH10B transfected with pBC SK (-) KPC-3 by broth microdilution method). Conditions: not given.
Assay type: functional

SMILES | MIC
N#C[C@@H]1CC[C@@H]2CN1C(=O)N2OS(=O)(=O)[O-].[Na+] | > 16 µg/mL

These molecules were tested on Bacteria (assay: Inhibition of bacteria KPC-2 assessed as half life using nitrocefin as substrate). Conditions: not given.

SMILES | T1/2
N#C[C@@H]1CC[C@@H]2CN1C(=O)N2OS(=O)(=O)[O-].[Na+] | 26 min

What follows are molecules tested on Escherichia coli (assay: Antibacterial activity against Escherichia coli DH10B transfected with pBR322-catI-KPC-2 by broth microdilution method). Conditions: not given.
Assay type: functional

SMILES | MIC
N#C[C@@H]1CC[C@@H]2CN1C(=O)N2OS(=O)(=O)[O-].[Na+] | > 16 µg/mL

The molecules below were run on Escherichia coli (assay: Synergistic antibacterial activity against Escherichia coli DH10B assessed as cefepime MIC at 4 ug/ml by broth microdilution method). Conditions: dose 4 µg/ml.
Assay type: functional

SMILES | MIC
N#C[C@@H]1CC[C@@H]2CN1C(=O)N2OS(=O)(=O)[O-].[Na+] | ≤ 0.12 µg/mL

What follows are molecules tested on Klebsiella pneumoniae (assay: Synergistic antibacterial activity against Klebsiella pneumoniae 972/1910 producing KPC-3 assessed as cefepime MIC at 4 ug/ml by broth microdilution method). Conditions: dose 4 µg/ml.
Assay type: functional

SMILES | MIC
N#C[C@@H]1CC[C@@H]2CN1C(=O)N2OS(=O)(=O)[O-].[Na+] | 0.25 µg/mL

These molecules were tested on Pseudomonas aeruginosa (assay: Synergistic antibacterial activity against Pseudomonas aeruginosa 839 assessed as cefepime MIC at 4 ug/ml by broth microdilution method). Conditions: dose 4 µg/ml.
Assay type: functional

SMILES | MIC
N#C[C@@H]1CC[C@@H]2CN1C(=O)N2OS(=O)(=O)[O-].[Na+] | 8 µg/mL

Each molecule was assayed on Acinetobacter baumannii (assay: Synergistic antibacterial activity against Acinetobacter baumannii PR323 producing OXA-24/40 assessed as cefepime MIC at 4 ug/ml by broth microdilution method). Conditions: dose 4 µg/ml.
Assay type: functional

SMILES | MIC
N#C[C@@H]1CC[C@@H]2CN1C(=O)N2OS(=O)(=O)[O-].[Na+] | > 16 µg/mL

What follows are molecules tested on Acinetobacter baumannii (assay: Synergistic antibacterial activity against Acinetobacter baumannii PR408 producing OXA-24/40 assessed as cefepime MIC at 4 ug/ml by broth microdilution method). Conditions: dose 4 µg/ml.
Assay type: functional

SMILES | MIC
N#C[C@@H]1CC[C@@H]2CN1C(=O)N2OS(=O)(=O)[O-].[Na+] | 8 µg/mL

Each molecule was assayed on Acinetobacter baumannii (assay: Synergistic antibacterial activity against Acinetobacter baumannii PR448 producing OXA-23 assessed as cefepime MIC at 4 ug/ml by broth microdilution method). Conditions: dose 4 µg/ml.
Assay type: functional

SMILES | MIC
N#C[C@@H]1CC[C@@H]2CN1C(=O)N2OS(=O)(=O)[O-].[Na+] | 2 µg/mL

Each molecule was assayed on Escherichia coli (assay: Synergistic antibacterial activity against Escherichia coli DH10B transfected with pBR322-catI-KPC-2 assessed as cefepime MIC at 8 ug/ml by broth microdilution method). Conditions: dose 8 µg/ml.
Assay type: functional
Outline: (§1)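 Broth microdilution per CLSI guidelines, using custom frozen panels. […] Each partner drug was also tested alone. MICs were run in triplicate and the modal value is reported.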

SMILES | MIC
N#C[C@@H]1CC[C@@H]2CN1C(=O)N2OS(=O)(=O)[O-].[Na+] | ≤ 0.12 µg/mL

Each molecule was assayed on Klebsiella pneumoniae (assay: Synergistic antibacterial activity against Klebsiella pneumoniae 660/1568 producing KPC-3 assessed as cefepime MIC at 8 ug/ml by broth microdilution method). Conditions: dose 8 µg/ml.
Assay type: functional
Outline: as §1

SMILES | MIC
N#C[C@@H]1CC[C@@H]2CN1C(=O)N2OS(=O)(=O)[O-].[Na+] | 0.25 µg/mL

The molecules below were run on Klebsiella pneumoniae (assay: Synergistic antibacterial activity against Klebsiella pneumoniae 729/1679 producing KPC-3 assessed as cefepime MIC at 8 ug/ml by broth microdilution method). Conditions: dose 8 µg/ml.
Assay type: functional
Outline: as §1

SMILES | MIC
N#C[C@@H]1CC[C@@H]2CN1C(=O)N2OS(=O)(=O)[O-].[Na+] | 0.25 µg/mL

Each molecule was assayed on Klebsiella pneumoniae (assay: Synergistic antibacterial activity against Klebsiella pneumoniae 1108/1989 producing KPC-3 assessed as cefepime MIC at 8 ug/ml by broth microdilution method). Conditions: dose 8 µg/ml.
Assay type: functional
Outline: as §1

SMILES | MIC
N#C[C@@H]1CC[C@@H]2CN1C(=O)N2OS(=O)(=O)[O-].[Na+] | ≤ 0.12 µg/mL

These molecules were tested on Klebsiella pneumoniae (assay: Synergistic antibacterial activity against Klebsiella pneumoniae CAV 1636 producing OXA-181 assessed as cefepime MIC at 8 ug/ml by broth microdilution method). Conditions: dose 8 µg/ml.
Assay type: functional

SMILES | MIC
N#C[C@@H]1CC[C@@H]2CN1C(=O)N2OS(=O)(=O)[O-].[Na+] | 0.5 µg/mL

These molecules were tested on Pseudomonas aeruginosa (assay: Synergistic antibacterial activity against Pseudomonas aeruginosa CL232 assessed as cefepime MIC at 8 ug/ml by broth microdilution method). Conditions: dose 8 µg/ml.
Assay type: functional

SMILES | MIC
N#C[C@@H]1CC[C@@H]2CN1C(=O)N2OS(=O)(=O)[O-].[Na+] | > 16 µg/mL

The molecules below were run on Acinetobacter baumannii (assay: Synergistic antibacterial activity against Acinetobacter baumannii PR381 producing OXA-24/40 assessed as cefepime MIC at 8 ug/ml by broth microdilution method). Conditions: dose 8 µg/ml.
Assay type: functional

SMILES | MIC
N#C[C@@H]1CC[C@@H]2CN1C(=O)N2OS(=O)(=O)[O-].[Na+] | 16 µg/mL

The molecules below were run on Acinetobacter baumannii (assay: Synergistic antibacterial activity against Acinetobacter baumannii PR476 producing OXA-24/40 assessed as cefepime MIC at 8 ug/ml by broth microdilution method). Conditions: dose 8 µg/ml.
Assay type: functional

SMILES | MIC
N#C[C@@H]1CC[C@@H]2CN1C(=O)N2OS(=O)(=O)[O-].[Na+] | 2 µg/mL

The molecules below were run on Klebsiella pneumoniae (assay: Synergistic antibacterial activity against Klebsiella pneumoniae 1084/1957 producing KPC-3 assessed as meropenem MIC at 4 ug/ml by broth microdilution method). Conditions: dose 4 µg/ml.
Assay type: functional
Outline: as §1

SMILES | MIC
N#C[C@@H]1CC[C@@H]2CN1C(=O)N2OS(=O)(=O)[O-].[Na+] | ≤ 0.12 µg/mL

Each molecule was assayed on Klebsiella pneumoniae (assay: Synergistic antibacterial activity against Klebsiella pneumoniae 1398/2291 producing KPC-3 assessed as meropenem MIC at 4 ug/ml by broth microdilution method). Conditions: dose 4 µg/ml.
Assay type: functional
Outline: as §1

SMILES | MIC
N#C[C@@H]1CC[C@@H]2CN1C(=O)N2OS(=O)(=O)[O-].[Na+] | ≤ 0.12 µg/mL
